Columns and labels:
[1] = test system: Plasmodium falciparum; assay: Antimalarial activity against chloroquine-sensitive asexual blood stage of Plasmodium falciparum 3D7 infected in RBC after 72 hrs by SYBR Green assay; assay type: functional, organism-based; conditions: 3D7, 72 h
Procedure, shortened: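 Asexual blood-stage P. falciparum 3D7 (chloroquine-sensitive) parasites. 1536-well format, 11-point dose-response, duplicate tests. Torin 2 served as positive control and DMSO as negative control.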

[2] = test system: HepG2; assay: Cytotoxicity against human HepG2 cells assessed as cell viability after 24 hrs; assay type: cell-based; conditions: HepG2, 24 h
Procedure, shortened: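 HepG2 cell viability as general cytotoxicity. 1536-well, 11-point dose-response in duplicate, top concentration 46 μM. Torin 2 positive control, DMSO negative control.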

[3] = test system: Plasmodium falciparum; assay: Gametocytocidal activity against chloroquine-sensitive late gametocytic stage (III to V) of Plasmodium falciparum 3D7 after 72 hrs by Alamar Blue assay; assay type: functional, organism-based; conditions: 3D7, 72 h
Procedure, shortened: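 Late-stage (III–V) P. falciparum 3D7 gametocytes. AlamarBlue redox indicator reads cytosolic metabolic activity as a measure of gametocyte viability. 1536-well format, 11-point dose-response, duplicates. Torin 2 positive control, DMSO negative control.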

[4] = test system: Plasmodium falciparum; assay: Selectivity ratio of IC50 for chloroquine-sensitive late gametocytic stage (III to V) of Plasmodium falciparum 3D7 to IC50 for chloroquine-sensitive asexual blood stage of Plasmodium falciparum 3D7; assay type: functional

IC50 [1]	Compound	IC50 [2]	IC50 [3]	Ratio IC50 [4]
17 nM	Cn1c(=O)n(-c2cccc(C(F)(F)F)c2)c2c3cc(-c4cnc(N)nc4)ccc3ncc21	1330 nM	52 nM	–
213 nM	Nc1ncc(-c2ccc3ncc4[nH]c(=O)n(-c5cccc(C(F)(F)F)c5)c4c3c2)cn1	2540 nM	450 nM	–
65 nM	Cn1c(=O)n(-c2cccc(C(F)(F)F)c2)c2c3cc(-c4ccc5[nH]cnc5c4)ccc3ncc21	2630 nM	157 nM	–
114 nM	Cn1c(=O)n(-c2cccc(C(F)(F)F)c2)c2c3cc(-c4ccc(O)cc4)ccc3ncc21	2330 nM	229 nM	1
88 nM	COc1cccc(-n2c(=O)n(C)c3cnc4ccc(-c5ccc(N)nc5)cc4c32)c1	2530 nM	126 nM	–
25 nM	CC(=O)Nc1ccc(-c2ccc3ncc4c(c3c2)n(-c2cccc(C(F)(F)F)c2)c(=O)n4C)cn1	3980 nM	42 nM	–
95 nM	Cn1c(=O)n(-c2cccc(C(F)(F)F)c2)c2c3cc(-c4cccnc4)ccc3ncc21	10300 nM	236 nM	–
21 nM	Cc1ccc(-c2ccc3ncc4c(c3c2)n(-c2cccc(C(F)(F)F)c2)c(=O)n4C)cn1	14500 nM	81 nM	–
386 nM	N#Cc1ccc(-n2c(=O)[nH]c3cnc4ccc(-c5ccc(N)nc5)cc4c32)cc1	> 45000 nM	482 nM	–
781 nM	O=c1[nH]c2cnc3ccc(-c4ccc(O)cc4)cc3c2n1-c1cccc(C(F)(F)F)c1	4060 nM	1470 nM	1
214 nM	O=c1[nH]c2cnc3ccc(-c4ccc5[nH]cnc5c4)cc3c2n1-c1cccc(C(F)(F)F)c1	3240 nM	347 nM	–
832 nM	Cn1c(=O)n(C2CCCCC2)c2c3cc(-c4ccc(N)nc4)ccc3ncc21	3840 nM	1880 nM	–
5780 nM	Cn1c(=O)n(-c2cccc(C(F)(F)F)c2)c2c3cc(-c4cnc5ccccc5c4)ccc3ncc21	31600 nM	5270 nM	–
1350 nM	Nc1ccc(-c2ccc3ncc4[nH]c(=O)n(C5CCCCC5)c4c3c2)cn1	6500 nM	2870 nM	–
93 nM	Cn1c(=O)n(-c2cccc(C(F)(F)F)c2)c2c3cc(-c4ccncc4)ccc3ncc21	1730 nM	359 nM	–
77 nM	Cn1c(=O)n(-c2cccc(C(F)(F)F)c2)c2c3cc(-c4cccc(N)c4)ccc3ncc21	13900 nM	145 nM	1
578 nM	Cn1c(=O)n(-c2cccc(C(F)(F)F)c2)c2c3cc(-c4ccc(S(C)(=O)=O)cc4)ccc3ncc21	> 45000 nM	855 nM	1
313 nM	O=c1[nH]c2cnc3ccc(-c4ccncc4)cc3c2n1-c1cccc(C(F)(F)F)c1	1500 nM	1140 nM	–
91 nM	Nc1ccc(-c2ccc3ncc4[nH]c(=O)n(-c5cccc(C(F)(F)F)c5)c4c3c2)cn1	3110 nM	97 nM	–
180 nM	Cc1ccc(-c2ccc3ncc4[nH]c(=O)n(-c5cccc(C(F)(F)F)c5)c4c3c2)cn1	> 45000 nM	320 nM	–
86 nM	Cn1c(=O)n(-c2cccc(C(F)(F)F)c2)c2c3cc(-c4ccc(N)cc4)ccc3ncc21	5530 nM	87 nM	1
109 nM	NC(=O)c1ccc(-c2ccc3ncc4[nH]c(=O)n(-c5cccc(C(F)(F)F)c5)c4c3c2)cc1	> 45000 nM	294 nM	1

IC50 [1]	Compound	IC50 [2]	IC50 [3]	Ratio IC50 [4]
17000 nM	Cn1c(=O)n(-c2cccc(C(F)(F)F)c2)c2c3ccccc3ncc21	> 45000 nM	3640 nM	–
5030 nM	O=c1[nH]c2cnc3ccccc3c2n1-c1cccc(C(F)(F)F)c1	> 45000 nM	7460 nM	–
1160 nM	Cn1c(=O)n(C2CC2)c2c3cc(-c4ccc(N)nc4)ccc3ncc21	11400 nM	865 nM	–
412 nM	O=c1[nH]c2cnc3ccc(-c4ccc(O)nc4)cc3c2n1-c1cccc(C(F)(F)F)c1	> 45000 nM	4630 nM	–
104 nM	Cn1c(=O)n(-c2ccc(C(F)(F)F)cc2)c2c3cc(-c4ccc(N)nc4)ccc3ncc21	> 45000 nM	237 nM	–
98 nM	Cn1c(=O)n(-c2ccc(C#N)cc2)c2c3cc(-c4ccc(N)nc4)ccc3ncc21	> 45000 nM	118 nM	–
1160 nM	CS(=O)(=O)c1ccc(-c2ccc3ncc4[nH]c(=O)n(-c5cccc(C(F)(F)F)c5)c4c3c2)cc1	> 45000 nM	1110 nM	1
69 nM	Cn1c(=O)n(-c2ccccc2)c2c3cc(-c4ccc(N)nc4)ccc3ncc21	6540 nM	219 nM	–
275 nM	Nc1cccc(-c2ccc3ncc4[nH]c(=O)n(-c5cccc(C(F)(F)F)c5)c4c3c2)c1	6170 nM	637 nM	1
7 nM	Cn1c(=O)n(-c2cccc(C(F)(F)F)c2)c2c3cc(-c4ccc(N)nc4)ccc3ncc21	2600 nM	28 nM	4
38 nM	Cn1c(=O)n(-c2cccc(C(F)(F)F)c2)c2c3cc(-c4ccc(C(N)=O)cc4)ccc3ncc21	4690 nM	497 nM	10
283 nM	Nc1ccc(-c2ccc3ncc4[nH]c(=O)n(-c5cccc(C(F)(F)F)c5)c4c3c2)cc1	7230 nM	3270 nM	11.6
4040 nM	O=c1[nH]c2cnc3ccc(-c4ccccc4)cc3c2n1-c1cccc(C(F)(F)F)c1	> 45000 nM	18400 nM	4.6
81 nM	CC(=O)Nc1ccc(-c2ccc3ncc4[nH]c(=O)n(-c5cccc(C(F)(F)F)c5)c4c3c2)cn1	> 45000 nM	186 nM	–
530 nM	Nc1ccc(-c2ccc3ncc4[nH]c(=O)n(-c5ccc(C(F)(F)F)cc5)c4c3c2)cn1	> 45000 nM	576 nM	–
183 nM	CCn1c(=O)n(-c2cccc(C(F)(F)F)c2)c2c3cc(-c4ccc(N)nc4)ccc3ncc21	3680 nM	205 nM	–
158 nM	Cn1c(=O)n(-c2cccc(C(F)(F)F)c2)c2c3cc(-c4ccc(O)nc4)ccc3ncc21	23500 nM	294 nM	–
15400 nM	O=c1[nH]c2cnc3ccc(-c4cnc5ccccc5c4)cc3c2n1-c1cccc(C(F)(F)F)c1	> 45000 nM	2350 nM	–
442 nM	Cn1c(=O)n(-c2cccc(C(F)(F)F)c2)c2c3cc(-c4ccccc4)ccc3ncc21	> 45000 nM	4710 nM	10.7
47 nM	COc1ccc(-n2c(=O)n(C)c3cnc4ccc(-c5ccc(N)nc5)cc4c32)cc1	2340 nM	148 nM	–
2820 nM	O=c1[nH]c2cnc3ccc(-c4cccnc4)cc3c2n1-c1cccc(C(F)(F)F)c1	2250 nM	11400 nM	–
